Results published in ChEMBL document CHEMBL1759927, “Design, synthesis and X-ray crystallographic study of NAmPRTase inhibitors as anti-cancer agents” (Eur J Med Chem, 2011).
Each block holds one compound with its values, some of them ahead of it.

Experiments:
MCF7 [1] = assay: Antitumor activity against human MCF7 cells after 6 days by SRB assay; format: functional; design: concentration or dose not given beside the values
Outline: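 MCF7 breast cancer cells were grown in RPMI 1640 with 10% FBS and antibiotic-antimycotic at 37 °C under 5% CO2. They were seeded at 50,000 cells/mL and exposed to inhibitor for six days. Cells were fixed with ice-cold TCA for 1 h, stained with SRB for 30 min at RT, washed with 1% acetic acid and solubilized in 10 mM Tris. A515 was read. […].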

K562 = assay: Cytotoxicity against human K562 cells after 6 days by SRB assay; format: functional, cell-based; details: K562, 144 h
Outline: (§1)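 Cells were plated at 50,000 cells/mL in a humidified 5% CO2 atmosphere at 37 °C and incubated with inhibitors for six days. They were then fixed 1 h in cold TCA, stained 30 min at RT with SRB, washed with 1% acetic acid and solubilized in 10 mM Tris before reading at 515 nm. Means of four duplicate samples were expressed relative to solvent control, with IC50 from nonlinear regression.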

HCT-116 = assay: Cytotoxicity against human HCT116 cells after 6 days by SRB assay; format: functional, cell-based; details: HCT-116, 144 h; outline: as §1
HT-1080 = assay: Cytotoxicity against human HT1080 cells after 6 days by SRB assay; format: functional, cell-based; details: HT-1080, 144 h; outline: as §1
SNU-638 = assay: Cytotoxicity against human SNU638 cells after 6 days by SRB assay; format: functional, cell-based; details: SNU-638, 144 h; outline: as §1
A549 = assay: Cytotoxicity against human A549 cells after 6 days by SRB assay; format: functional, cell-based; details: A549, 144 h; outline: as §1
MCF7 [2] = assay: Antitumor activity against human MCF7 cells at 10 uM after 6 days by SRB assay; format: functional, cell-based; details: MCF7, 144 h
Outline: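 MCF7 cells were cultured in RPMI 1640 with 10% FBS at 37 °C and 5% CO2, plated at 50,000 cells/mL, and given a fixed 10 µM compound for six days. Viability was read by SRB staining after TCA fixation, Tris solubilization and absorbance at 515 nm. […], as means of three experiments with standard deviations.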

[3] = molecular target: Nicotinamide phosphoribosyltransferase (Homo sapiens, UniProt P43490); assay: Inhibition of human NAmPRTase by HPLC analysis
Sequence of Nicotinamide phosphoribosyltransferase (P43490 whole entry): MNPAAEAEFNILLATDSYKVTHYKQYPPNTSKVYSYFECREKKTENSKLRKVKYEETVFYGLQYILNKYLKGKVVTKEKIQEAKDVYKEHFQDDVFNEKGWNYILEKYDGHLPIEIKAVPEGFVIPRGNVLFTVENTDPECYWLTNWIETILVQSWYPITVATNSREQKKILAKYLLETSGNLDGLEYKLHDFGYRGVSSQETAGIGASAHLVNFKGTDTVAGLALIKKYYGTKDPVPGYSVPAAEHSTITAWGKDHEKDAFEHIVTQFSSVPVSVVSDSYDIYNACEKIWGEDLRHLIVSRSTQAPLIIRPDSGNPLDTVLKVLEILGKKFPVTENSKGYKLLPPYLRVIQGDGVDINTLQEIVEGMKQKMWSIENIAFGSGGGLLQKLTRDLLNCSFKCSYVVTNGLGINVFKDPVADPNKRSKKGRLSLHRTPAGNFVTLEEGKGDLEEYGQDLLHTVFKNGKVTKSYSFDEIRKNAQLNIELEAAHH

SMILES: O=C(/C=C/c1cn(CCC(CO)CO)cn1)NCCCCC1CCN(C(=O)c2ccccc2)CC1
Cell survival (% of control) (MCF7 [1]): 104.3%

SMILES: Cc1c2ccncc2c(C)c2c1[nH]c1ccccc12 [ELLIPTECINE]
IC50 (K562): 380 nM
IC50 (HCT-116): 410 nM
IC50 (HT-1080): 210 nM
IC50 (SNU-638): 1640 nM
IC50 (A549): 470 nM

SMILES: O=C(/C=C/c1cncnc1)NCCCCC1CCN(C(=O)c2ccccc2)CC1
Cell survival (% of control) (MCF7 [1]): 86.8%

IC50 (MCF7 [2]): 1290 nM
IC50 [3]: 20300 nM
SMILES: O=C(/C=C/c1ccc[nH]1)NCCCCC1CCN(C(=O)c2ccccc2)CC1
Cell survival (% of control) (MCF7 [1]): 4.5%
IC50 (K562): 1400 nM
IC50 (HCT-116): 300 nM
IC50 (HT-1080): 3200 nM
IC50 (SNU-638): 1700 nM
IC50 (A549): 4860 nM

SMILES: O=C(/C=C/c1cn[nH]c1)NCCCCC1CCN(C(=O)c2ccccc2)CC1
Cell survival (% of control) (MCF7 [1]): 101.7%

SMILES: O=C(/C=C/c1c[nH]c2ccccc12)NCCCCC1CCN(C(=O)c2ccccc2)CC1
Cell survival (% of control) (MCF7 [1]): 103.3%

SMILES: O=C(/C=C/c1cnn(CCC(CO)CO)c1)NCCCCC1CCN(C(=O)c2ccccc2)CC1
Cell survival (% of control) (MCF7 [1]): 106.6%

SMILES: Cn1cccc1/C=C/C(=O)NCCCCC1CCN(C(=O)c2ccccc2)CC1
Cell survival (% of control) (MCF7 [1]): 103.6%

SMILES: Nc1ncc(/C=C/C(=O)NCCCCC2CCN(C(=O)c3ccccc3)CC2)cn1
Cell survival (% of control) (MCF7 [1]): 103.4%

IC50 (MCF7 [2]): 680 nM
SMILES: O=C(/C=C/c1cccnc1)NCCCCC1CCN(C(=O)c2ccccc2)CC1 [DAPORINAD]
Cell survival (% of control) (MCF7 [1]): 5.6%
IC50 (K562): > 20000 nM
IC50 (HCT-116): < 160 nM
IC50 (HT-1080): < 160 nM
IC50 (SNU-638): < 160 nM
IC50 (A549): < 160 nM

SMILES: Nc1ccccc1/C=C/C(=O)NCCCCC1CCN(C(=O)c2ccccc2)CC1
Cell survival (% of control) (MCF7 [1]): 106.3%

SMILES: O=C(/C=C/c1cccc([N+](=O)[O-])c1)NCCCCC1CCN(C(=O)c2ccccc2)CC1
Cell survival (% of control) (MCF7 [1]): 103.1%

SMILES: O=C(/C=C/c1cn(CCC(CO)CO)c2ccccc12)NCCCCC1CCN(C(=O)c2ccccc2)CC1
Cell survival (% of control) (MCF7 [1]): 104.9%

SMILES: O=C(/C=C/c1c[nH]cn1)NCCCCC1CCN(C(=O)c2ccccc2)CC1
Cell survival (% of control) (MCF7 [1]): 102.9%

SMILES: Nc1cccc(/C=C/C(=O)NCCCCC2CCN(C(=O)c3ccccc3)CC2)c1
Cell survival (% of control) (MCF7 [1]): 103.9%

SMILES: O=C(/C=C/c1ccccc1[N+](=O)[O-])NCCCCC1CCN(C(=O)c2ccccc2)CC1
Cell survival (% of control) (MCF7 [1]): 102.7%

SMILES: O=C(/C=C/c1cccn1CCC(CO)CO)NCCCCC1CCN(C(=O)c2ccccc2)CC1
Cell survival (% of control) (MCF7 [1]): 105%
